Screening data: PubChem, The Scripps Research Institute Molecular Screening Center
Sampled rows, rich in hits. Any-hit rate of the full collection: about 3.5%.
PRMT1 inh: blocks human protein arginine methyltransferase 1 | Q99873 | recombinant PRMT1, activity-based probe fluorescence polarization | inhibition, % at 2.79 µM | 370,000 compounds, 1.3% hits | AID 652257;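 active means inhibition above about 21% made by adding two undisclosed values, limit read from the data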
Target sequence (Q99873 whole entry, looked up): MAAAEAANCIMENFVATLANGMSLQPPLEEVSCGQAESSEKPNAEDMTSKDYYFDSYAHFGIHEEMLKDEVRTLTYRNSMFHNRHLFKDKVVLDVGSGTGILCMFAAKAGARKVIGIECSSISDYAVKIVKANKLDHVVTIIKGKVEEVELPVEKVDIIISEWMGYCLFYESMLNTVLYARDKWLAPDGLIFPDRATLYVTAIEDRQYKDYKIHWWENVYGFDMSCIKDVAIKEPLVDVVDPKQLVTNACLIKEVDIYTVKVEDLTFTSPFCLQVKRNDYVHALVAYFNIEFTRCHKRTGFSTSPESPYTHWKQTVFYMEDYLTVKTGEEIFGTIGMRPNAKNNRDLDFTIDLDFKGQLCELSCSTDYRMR
HTRA1 inhibitor: HTRA1 (human) protease inhibition; Q92743; recombinant HTRA1, FP-rhodamine activity-based probe, fluorescence polarization; inhibition, % at 5.96 µM; 340,000 compounds, 0.5% hits; AID 504803; in the data active means inhibition above about 36%
mABHD4 FP: inhibitors of mouse ABHD4. 370,000 compounds, 0.54% hits. Q8VD66. purified mABHD4, FP-Rh probe fluorescence polarization. inhibition, % at 8.92 µM. AID 720543;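 active means inhibition exceeding the mean over every tested compound plus 3 SD, cut at about 30% in these data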
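System: mouse ABHD4 enzyme, wild type / Medium: HEPES pH 7.0, NaCl, Pluronic buffer / Reagent: FP-Rh activity-based fluorescent probe / Control set: S159A mutant high control, sample median low control / Detection: fluorescence polarization with parallel and perpendicular emission, 525/598 nm / Schedule: 45 min + 60 min at 25 °C / Compound dosing: 8.92 µM, single dose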
rCAG RNA binder: r(CAG) repeat RNA binding. TO-PRO-1 dye displacement fluorescence. inhibition, % at 3 µM. 370,000 compounds, 1.3% hits. AID 651821;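 active means inhibition above the plate cutoff, the mean of all test compounds on that plate plus 3 SD, cut at about 35% in these data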;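 further: higher means more dye released from RNA so lower well fluorescence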
TCR CD3 inh: human TCR-CD3 binding inhibition; inhibition, % at 9.4 µM; TAMRA-labeled TCR probe fluorescence, biochemical; 360,000 compounds, 0.37% hits;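 further: recombinant mutant TCR 2C K166C tagged with TAMRA read by polarization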
SIAE primary: blocks human sialic acid acetylesterase. SIAE FP-Rh probe binding, fluorescence polarization. inhibition, % at 9.66 µM. 370,000 compounds, 0.69% hits;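 active means inhibition above a cutoff: mean of compounds within the control limits plus 3 SD of those, cut at about 17% in these data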
BSA TAMRA ctr: counter-screen for TCR-CD3 interaction inhibitors: BSA probe; shares compounds with TCR CD3 inh; TAMRA-labeled BSA probe fluorescence counterscreen; inhibition, % at 9.4 µM; 1,200 compounds, 10% hits; AID 652035; in the data active means inhibition above about 23%
TCR-CD3 conf: confirmation of human TCR-CD3 interaction inhibitors. shares compounds with TCR CD3 inh. TAMRA-labeled TCR probe fluorescence binding assay. inhibition, % at 9.4 µM. 1,200 compounds, 48% hits. AID 652036
rCAG bind conf: r(CAG) RNA repeat binding, confirmation | inhibition, % at 3 µM | TO-PRO-1 dye displacement fluorescence | shares compounds with rCAG RNA binder | 4,300 compounds, 70% hits;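 active means inhibition above a per-plate cutoff, the mean inhibition of sample wells plus 3 SD, cut at about 35% in these data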;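 further: loss of TO-PRO-1 fluorescence as compound displaces dye from 1x1 AA loop RNA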
DNA CAG counter: counter-screen for rCAG RNA binders: DNA CAG dye complex inhibitors; shares compounds with rCAG RNA binder; d(CAG) DNA oligo TO-PRO-1 dye displacement, fluorescence; inhibition, % at 3 µM; 4,300 compounds, 94% hits; AID 652068;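 active means inhibition above its plate's cutoff, the mean test-well inhibition plus 3 SD, cut at about 4.8% in these data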;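 further: hits displace the dye from DNA and so lower well fluorescence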
PRMT1 confirm: PRMT1 (human) inhibition, FP confirmation. shares compounds with PRMT1 inh. recombinant His-PRMT1, activity-based probe fluorescence polarization. inhibition, % at 2.79 µM. 3,300 compounds, 42% hits. AID 687036;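 active means mean inhibition across replicates above the hit cutoff derived for the earlier primary screen, cut at about 22% in these data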
ABHD4 confirm: ABHD4 (mouse) inhibition, FP confirmation | shares compounds with mABHD4 FP | purified mABHD4, FP-Rh probe fluorescence polarization | inhibition, % at 8.92 µM | 1,800 compounds, 55% hits;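 active means mean inhibition across replicates above the hit cutoff set in the primary screen, cut at about 30% in these data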
SIAE inh conf: human SIAE inhibition, confirmation | shares compounds with SIAE primary | SIAE FP-Rh activity-based probe, fluorescence polarization | inhibition, % at 9.66 µM | 2,300 compounds, 13% hits;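 active means mean inhibition of the replicates above the hit cutoff set in the primary screen, cut at about 17% in these data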;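 further: inhibitors lower polarization as more probe stays unbound to SIAE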
Each line names hits and unclear results; the compound was inactive in the other large screens (follow-up assays come after a bar, where shown). Unless noted, no stated cut-off is given here; in the data, active means inhibition above about 19%; inactive means the rest.

Cc1ccc(NC(=O)C2CCCN2S(=O)(=O)c2cccnc2)cc1C (stereo not drawn)	none (no result: HTRA1 inhibitor, TCR CD3 inh)
CN(CCC#N)C(=O)COC(=O)c1c2c(nc3ccccc13)/C(=C\c1ccco1)CC2	PRMT1 inh 32, mABHD4 FP 45, rCAG RNA binder 65, TCR CD3 inh 34, SIAE primary 19 | BSA TAMRA ctr inactive | TCR-CD3 conf 34 | rCAG bind conf 57 | DNA CAG counter 31 | PRMT1 confirm inactive | ABHD4 confirm inactive | SIAE inh conf inactive
CN(CCOC(=O)c1occ2ccccc12)C1CN(Cc2cn(Cc3ccccc3Cl)nn2)S(=O)(=O)C1 (stereo not drawn)	none (no result: HTRA1 inhibitor, TCR CD3 inh)
CCOC(=O)C1CCCN(C(=O)c2cc(-c3ccco3)nc3ccccc23)C1 (stereo not drawn)	rCAG RNA binder 39, TCR CD3 inh 21 | BSA TAMRA ctr inactive | TCR-CD3 conf inactive | rCAG bind conf inactive | DNA CAG counter 15
Nc1cnccc1C(=O)O	PRMT1 inh 71, mABHD4 FP 86, TCR CD3 inh 65, SIAE primary 20 | BSA TAMRA ctr 33 | TCR-CD3 conf 25 | PRMT1 confirm inactive | ABHD4 confirm inactive | SIAE inh conf inactive
CC(=O)N1CCN(C2=NC(=O)N(c3ccc(Br)cc3)C(=O)C2)CC1	none (no result: HTRA1 inhibitor, TCR CD3 inh)
N#CCCN(CCC#N)C(=O)C1c2ccccc2Oc2ccccc21	PRMT1 inh 48, mABHD4 FP 103, TCR CD3 inh 124, SIAE primary 67 | BSA TAMRA ctr inactive | TCR-CD3 conf inactive | ABHD4 confirm inactive | SIAE inh conf inactive
COc1cccc(OCC(=O)NNC(=O)c2ccc3ccccc3c2O)c1	TCR CD3 inh 44, SIAE primary 19 | BSA TAMRA ctr inactive | TCR-CD3 conf 39 | SIAE inh conf inactive
C/C(=N/NC(=O)CSc1nnc(-c2ccccc2)n1-c1ccc(Cl)cc1)c1cccc(O)c1	none (no result: HTRA1 inhibitor, TCR CD3 inh)
O=C(C1CCCN(S(=O)(=O)c2ccc([N+](=O)[O-])cc2)C1)N1CCN(Cc2ccccc2)CC1 (stereo not drawn)	none (no result: HTRA1 inhibitor, TCR CD3 inh)
O=[n+]1c2c(n([O-])c3cc(F)c(N4CCCC4)cc31)CCCC2	PRMT1 inh 46, TCR CD3 inh 23 | BSA TAMRA ctr 30 | TCR-CD3 conf 28 | PRMT1 confirm 48
COc1ccc(-c2nc(SCC(=O)N(CC(C)C)c3c(N)n(Cc4ccccc4)c(=O)[nH]c3=O)n[nH]2)cc1	none
COc1ccc(COC[C@H](C)N2C[C@@H](C)[C@H](CN(C)S(=O)(=O)c3ccc(F)cc3)OCCCC[C@H](C)Oc3ccc(NC(=O)Nc4ccccc4)cc3C2=O)cc1	none (no result: HTRA1 inhibitor, rCAG RNA binder, TCR CD3 inh)
O=C(Nn1c(O)c(C=C2N=c3ccccc3=N2)sc1=S)c1ccccc1Cl	PRMT1 inh 36.8, rCAG RNA binder 63.0 | rCAG bind conf inactive | DNA CAG counter 10.7 | PRMT1 confirm inactive
Cc1ccccc1CN1CCCCC(NC(=O)c2ccccc2F)C1=O (stereo not drawn)	none (no result: HTRA1 inhibitor, TCR CD3 inh)
Cc1cc2ccccc2n1CCNC(=O)c1ccc(S(=O)(=O)N2CCCCC2)cc1	mABHD4 FP 58, TCR CD3 inh 63, SIAE primary 37 | BSA TAMRA ctr inactive | TCR-CD3 conf inactive | ABHD4 confirm 193 | SIAE inh conf inactive
COc1ccc(S(=O)(=O)NCc2cccnc2)cc1NC(=O)c1ccccc1C	PRMT1 inh 48.3, rCAG RNA binder 66.1 | rCAG bind conf 59.4 | DNA CAG counter 34.0 | PRMT1 confirm inactive
CCC[C@H]1[C@@H](NC(=O)c2cccnc2)CC[C@@]23CCCN2C(=O)CCC[C@@H]13	none (no result: HTRA1 inhibitor, rCAG RNA binder, TCR CD3 inh)
